According to ChEMBL document CHEMBL1144696, “Overcoming drug resistance to heme-targeted antimalarials by systematic side chain variation of 7-chloro-4-aminoquinolines” (J Med Chem, 2008):

Experiments:
Plasmodium falciparum [1] = assay: Antiplasmodial activity against chloroquine-resistant Plasmodium falciparum Dd2 after 72 hrs by SYBR green 1 assay; assay type: functional, organism-based; conditions: Dd2, 72 h
In short: (§1)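 P. falciparum growth inhibition measured by SYBR Green I intercalation. Each strain was tested separately. IC50 calculated from triplicate experiments. Values are averages of two separate determinations, each run in triplicate.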

Plasmodium falciparum [2] = assay: Antiplasmodial activity against chloroquine-sensitive Plasmodium falciparum GCO3 after 72 hrs by SYBR green 1 assay; assay type: functional, organism-based; conditions: GCO3, 72 h; in short: as §1
Plasmodium falciparum [3] = assay: Selectivity index for chloroquine-resistant Plasmodium falciparum FCB to chloroquine-sensitive Plasmodium falciparum GCO3 by SYBR green IC50 ratio; assay type: functional
Plasmodium falciparum [4] = assay: Antiplasmodial activity against chloroquine-sensitive Plasmodium falciparum HB3 after 72 hrs by SYBR green 1 assay; assay type: functional, organism-based; conditions: HB3, 72 h; in short: as §1
Plasmodium falciparum [5] = assay: Antiplasmodial activity against chloroquine-resistant Plasmodium falciparum FCB after 72 hrs by SYBR green 1 assay; assay type: functional, organism-based; in short: as §1
Plasmodium falciparum [6] = assay: Selectivity for chloroquine-resistant Plasmodium falciparum Dd2 over chloroquine-sensitive Plasmodium falciparum HB3 as IC50 ratio by SYBR green assay; assay type: functional
In short: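 Selectivity index is IC50 for Dd2 divided by IC50 for HB3. Both IC50s come from the SYBR Green I assay, averaging two determinations each run in triplicate.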

SMILES | IC50 (Plasmodium falciparum [1]) [nM] | IC50 (Plasmodium falciparum [2]) [nM] | Ratio IC50 (Plasmodium falciparum [3]) | IC50 (Plasmodium falciparum [4]) [nM] | IC50 (Plasmodium falciparum [5]) [nM] | Ratio IC50 (Plasmodium falciparum [6])
CC(C)NC1CCC(Nc2ccnc3cc(Cl)ccc23)CC1 (centres undefined) | 75.7 | 19.5 | 3.89 | 31.3 | 66 | 2.42
CC(C)N(CCCN(CCCN(C(C)C)C(C)C)c1ccnc2cc(Cl)ccc12)C(C)C | 99.8 | 42.4 | 2.45 | 44.1 | 104 | 2.26
CCN(CC)CCCN(CC)CCNc1ccnc2cc(Cl)ccc12 | 31.2 | 37.7 |  | 27.3 | 52.7 | 
CCN(CC)CCCNCCCCNc1ccnc2cc(Cl)ccc12 | 170 | 139 | 1.36 | 72.5 | 189 | 2.34
CCN(CC)CCCNCCCCCCNc1ccnc2cc(Cl)ccc12 | 269 | 129 | 1.67 | 82.8 | 216 | 3.25
CCN(CC)CCCNCCNc1ccnc2cc(Cl)ccc12 | 129 | 118 |  | 29.2 | 146 | 
CCN(CC)CCCNCCCNc1ccnc2cc(Cl)ccc12 | 56.3 | 64.8 | 1.14 | 27.3 | 73.7 | 2.06
CC(C)N(CCCCN(CCCCN(C(C)C)C(C)C)c1ccnc2cc(Cl)ccc12)C(C)C | 2550 | 1510 | 1.47 | 1310 | 2220 | 1.94
CCN(CC)CCCCN(CCCCN(CC)CC)c1ccnc2cc(Cl)ccc12 | 882 | 517 | 2.05 | 716 | 1060 | 1.23
CCN(CC)CCCN(CC)CCCCCNc1ccnc2cc(Cl)ccc12 | 43.4 | 55.2 | 1.21 | 15.7 | 66.8 | 2.76
CCN(CC)CCCN(CC)CCCNc1ccnc2cc(Cl)ccc12 | 28.1 | 27.6 | 1.78 | 21.2 | 49.1 | 1.33
CCN(CC)C1CCCC(Nc2ccnc3cc(Cl)ccc23)C1 (centres undefined) | 80 | 40.6 | 2.78 | 26.3 | 113 | 3.04
CCN(CC)CCCN(CC)CCCCNc1ccnc2cc(Cl)ccc12 | 84.6 | 87.4 | 1.78 | 24.1 | 156 | 3.52
CC(C)NC1CCCC(Nc2ccnc3cc(Cl)ccc23)C1 (centres undefined) | 76.1 | 26.1 | 4.21 | 27.8 | 110 | 2.74
CCN(CC)CCCNCCCCCNc1ccnc2cc(Cl)ccc12 | 103 | 68.7 | 1.42 | 46 | 97.3 | 2.25
CCN(CC)CCCN(CC)CCCCCCNc1ccnc2cc(Cl)ccc12 | 274 | 175 | 1.5 | 62.9 | 263 | 4.36
CCN(CC)C1CCC(Nc2ccnc3cc(Cl)ccc23)CC1 (centres undefined) | 51.8 | 32 | 1.8 | 25.5 | 57.6 | 2.03
CCN(CC)CCCN(CCCN(CC)CC)c1ccnc2cc(Cl)ccc12 | 128 | 96.6 | 1.92 | 187 | 186 | 0.68
